# pKi: −log10 of the molar value.
# Target: T1, CYP1A2 (Homo sapiens, UniProt P05177)
# T1 sequence (P05177 whole entry): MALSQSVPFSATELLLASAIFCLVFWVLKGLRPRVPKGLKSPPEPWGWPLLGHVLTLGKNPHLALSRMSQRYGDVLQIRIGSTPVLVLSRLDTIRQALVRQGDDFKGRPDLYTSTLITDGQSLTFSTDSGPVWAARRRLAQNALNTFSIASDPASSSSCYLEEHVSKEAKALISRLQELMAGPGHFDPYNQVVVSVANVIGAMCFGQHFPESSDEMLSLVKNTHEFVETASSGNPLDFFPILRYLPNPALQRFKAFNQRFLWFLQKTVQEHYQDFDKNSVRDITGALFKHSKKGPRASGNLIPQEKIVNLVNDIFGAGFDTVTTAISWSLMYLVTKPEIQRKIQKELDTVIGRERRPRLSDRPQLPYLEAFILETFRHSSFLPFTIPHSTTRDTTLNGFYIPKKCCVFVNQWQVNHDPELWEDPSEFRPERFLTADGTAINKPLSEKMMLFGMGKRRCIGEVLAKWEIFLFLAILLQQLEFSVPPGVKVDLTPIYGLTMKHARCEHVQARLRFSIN
# Assay: Inhibition of CYP1A2 (unknown origin) at 5 uM relative to control
# Format: ADME
# Details: not given
row,SMILES,inhibition at 5 µM
1,CCCn1c(Oc2cccnc2C)nc2nc(C3CCCC3)[nH]c2c1=O,0%
2,CCCn1c(Oc2ccc(F)c(F)c2)nc2nc(C3CCCC3)[nH]c2c1=O,7%
3,CCCn1c(-c2cccc(OC)c2)nc2nc(C3CCCC3)[nH]c2c1=O,0%

# Test system: not listed separately
# Assay: Metabolic stability in human liver microsomes assessed as parent compound remaining measured after 30 mins in presence of NADPH
# Format: ADME, microsome
# Details: read-out: Stability
row,SMILES,remaining at 0.5 h
1,CCCn1c(Oc2cccnc2C)nc2nc(C3CCCC3)[nH]c2c1=O,79%
2,CCCn1c(Oc2ccc(F)c(F)c2)nc2nc(C3CCCC3)[nH]c2c1=O,82%
3,CCCn1c(-c2cccc(OC)c2)nc2nc(C3CCCC3)[nH]c2c1=O,97%

# Test system: not listed separately
# Assay: Thermodynamic solubility of the compound in pH 7.4 solution
# Format: physicochemical
# Details: read-out: Therm_solubility
row,SMILES,solubility thermodynamic
1,CCCn1c(Oc2cccnc2C)nc2nc(C3CCCC3)[nH]c2c1=O,38 µM
2,CCCn1c(Oc2ccc(F)c(F)c2)nc2nc(C3CCCC3)[nH]c2c1=O,17 µM
3,CCCn1c(-c2cccc(OC)c2)nc2nc(C3CCCC3)[nH]c2c1=O,54 µM

# Test system: not listed separately
# Assay: AUC (0 to t) in Wistar rat at 3 mg/kg, iv by LC-Ms/MS analysis
# Format: ADME, organism-based
# Details: in vivo
# Procedure, shortened: (§1)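 Male Wistar rats (230 ± 15 g), fasted overnight with water available. IV dose of 3 mg/kg given by tail vein as a solution (0.6 mg/mL, 5 mL/kg). PO dose of 5 mg/kg given by gavage as a suspension. Blood was collected into K2EDTA at 0.008 (IV only) to 24 h and plasma was spun off. Samples were precipitated with acetonitrile and run on LC/MS/MS. Parameters came from non-compartmental analysis of individual animals, mean of n = 4.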
row,SMILES,AUC(0-t)
1,CCCn1c(Oc2cccnc2C)nc2nc(C3CCCC3)[nH]c2c1=O,2.7 µM·h
2,CCCn1c(Oc2ccc(F)c(F)c2)nc2nc(C3CCCC3)[nH]c2c1=O,10.2 µM·h
3,CCCn1c(-c2cccc(OC)c2)nc2nc(C3CCCC3)[nH]c2c1=O,3.53 µM·h

# Test system: not listed separately
# Assay: Metabolic stability in rat liver microsomes assessed as parent compound remaining measured after 30 mins in presence of NADPH
# Format: ADME, microsome
# Details: read-out: Stability
row,SMILES,remaining at 0.5 h
1,CCCn1c(Oc2cccnc2C)nc2nc(C3CCCC3)[nH]c2c1=O,78%
2,CCCn1c(Oc2ccc(F)c(F)c2)nc2nc(C3CCCC3)[nH]c2c1=O,75%
3,CCCn1c(-c2cccc(OC)c2)nc2nc(C3CCCC3)[nH]c2c1=O,82%

# Target: T2, Adenosine receptor A1 (Homo sapiens, UniProt P30542)
# T2 sequence (P30542 whole entry): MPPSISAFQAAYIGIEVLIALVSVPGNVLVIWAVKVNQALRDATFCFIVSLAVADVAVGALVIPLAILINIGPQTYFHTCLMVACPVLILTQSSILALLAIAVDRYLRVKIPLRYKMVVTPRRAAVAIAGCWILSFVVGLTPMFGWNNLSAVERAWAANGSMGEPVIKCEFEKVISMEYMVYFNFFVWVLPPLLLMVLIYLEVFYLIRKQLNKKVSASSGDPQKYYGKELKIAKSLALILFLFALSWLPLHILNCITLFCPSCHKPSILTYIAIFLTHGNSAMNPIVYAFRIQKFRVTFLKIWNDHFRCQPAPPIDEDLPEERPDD
# Assay: Antagonist activity at human adenosine A1 receptor expressed in HEK293 cells assessed as reduction in CPA-mediated inhibition of forskolin-stimulated cAMP level preincubated for 15 mins followed by CPA treatment for 15 mins and subsequent addition of forskolin measured after 30 mins by HTRF assay
# Format: functional, cell-based
# Details: not given
row,SMILES,pKi
1,CCCn1c(Oc2cccnc2C)nc2nc(C3CCCC3)[nH]c2c1=O,9.55
2,CCCn1c(Oc2ccc(F)c(F)c2)nc2nc(C3CCCC3)[nH]c2c1=O,7.89
3,CCCn1c(-c2cccc(OC)c2)nc2nc(C3CCCC3)[nH]c2c1=O,7.82

# Test system: not listed separately
# Assay: Protein binding in rat plasma at 5 uM
# Format: ADME, cell-free
# Details: read-out: PPB (converted)
row,SMILES,fraction unbound at 5 µM
1,CCCn1c(Oc2cccnc2C)nc2nc(C3CCCC3)[nH]c2c1=O,0.23
2,CCCn1c(Oc2ccc(F)c(F)c2)nc2nc(C3CCCC3)[nH]c2c1=O,0.01
3,CCCn1c(-c2cccc(OC)c2)nc2nc(C3CCCC3)[nH]c2c1=O,0.05

# Test system: not listed separately
# Assay: Thermodynamic solubility of the compound in pH 2 solution
# Format: physicochemical
# Details: read-out: Therm_solubility
row,SMILES,solubility thermodynamic
1,CCCn1c(Oc2cccnc2C)nc2nc(C3CCCC3)[nH]c2c1=O,2150 µM
2,CCCn1c(Oc2ccc(F)c(F)c2)nc2nc(C3CCCC3)[nH]c2c1=O,77 µM
3,CCCn1c(-c2cccc(OC)c2)nc2nc(C3CCCC3)[nH]c2c1=O,614 µM

# Test system: not listed separately
# Assay: Volume of distribution at steady state in Wistar rat at 3 mg/kg, iv by LC-Ms/MS analysis
# Format: ADME, organism-based
# Details: in vivo, read-out: Vdss
# Procedure, shortened: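 Male Wistar rats (230 ± 15 g), fasted overnight with water available. IV dosing at 3 mg/kg by tail vein as solution (0.6 mg/mL, 5 mL/kg). PO dosing at 5 mg/kg by oral gavage. Serial blood sampling into K2EDTA from 0.008 (IV only) to 24 h. Plasma precipitated with acetonitrile containing internal standard and analysed by LC/MS/MS. Non-compartmental parameters calculated per animal; values are means of n = 4.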
row,SMILES,Vd
1,CCCn1c(Oc2cccnc2C)nc2nc(C3CCCC3)[nH]c2c1=O,2 L/kg
2,CCCn1c(Oc2ccc(F)c(F)c2)nc2nc(C3CCCC3)[nH]c2c1=O,1.73 L/kg
3,CCCn1c(-c2cccc(OC)c2)nc2nc(C3CCCC3)[nH]c2c1=O,1.2 L/kg

# Target: T2, Adenosine receptor A1
# Assay: Displacement of [3H]DPCPX from human adenosine A1 receptor expressed in HEK293 cell membranes after 90 mins
# Details: not given
row,SMILES,pKi
1,CCCn1c(Oc2cccnc2C)nc2nc(C3CCCC3)[nH]c2c1=O,8.18
2,CCCn1c(Oc2ccc(F)c(F)c2)nc2nc(C3CCCC3)[nH]c2c1=O,7.64
3,CCCn1c(-c2cccc(OC)c2)nc2nc(C3CCCC3)[nH]c2c1=O,7.80

# Test system: not listed separately
# Assay: Elimination half life in Wistar rat at 3 mg/kg, iv by LC-Ms/MS analysis
# Format: ADME, organism-based
# Details: in vivo, read-out: beta t1/2 (converted)
# Procedure, shortened: as §1
row,SMILES,half-life
1,CCCn1c(Oc2cccnc2C)nc2nc(C3CCCC3)[nH]c2c1=O,30 min
2,CCCn1c(Oc2ccc(F)c(F)c2)nc2nc(C3CCCC3)[nH]c2c1=O,124 min
3,CCCn1c(-c2cccc(OC)c2)nc2nc(C3CCCC3)[nH]c2c1=O,29.4 min

# Test system: not listed separately
# Assay: Clearance in Wistar rat at 3 mg/kg, iv by LC-Ms/MS analysis
# Format: ADME, organism-based
# Details: in vivo
# Procedure, shortened: as §1
row,SMILES,clearance
1,CCCn1c(Oc2cccnc2C)nc2nc(C3CCCC3)[nH]c2c1=O,55 mL/min/kg
2,CCCn1c(Oc2ccc(F)c(F)c2)nc2nc(C3CCCC3)[nH]c2c1=O,13.6 mL/min/kg
3,CCCn1c(-c2cccc(OC)c2)nc2nc(C3CCCC3)[nH]c2c1=O,39.2 mL/min/kg

# Target: CYP3A4 (Homo sapiens, UniProt P08684)
# Sequence (P08684 whole entry): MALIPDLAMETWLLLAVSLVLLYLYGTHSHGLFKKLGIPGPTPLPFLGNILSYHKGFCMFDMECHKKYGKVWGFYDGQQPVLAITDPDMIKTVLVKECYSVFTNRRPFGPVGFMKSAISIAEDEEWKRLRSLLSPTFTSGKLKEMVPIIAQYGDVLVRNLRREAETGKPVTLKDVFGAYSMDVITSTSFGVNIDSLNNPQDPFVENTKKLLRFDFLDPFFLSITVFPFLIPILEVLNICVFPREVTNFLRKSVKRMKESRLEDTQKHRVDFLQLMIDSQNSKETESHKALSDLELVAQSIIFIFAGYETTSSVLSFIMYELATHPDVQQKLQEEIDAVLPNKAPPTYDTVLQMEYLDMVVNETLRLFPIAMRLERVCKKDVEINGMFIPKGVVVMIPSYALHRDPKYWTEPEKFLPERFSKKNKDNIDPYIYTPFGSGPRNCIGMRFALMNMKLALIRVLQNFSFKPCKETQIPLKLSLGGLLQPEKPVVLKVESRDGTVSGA
# Assay: Inhibition of CYP3A4 (unknown origin) at 5 uM relative to control
# Format: ADME
# Details: not given
row,SMILES,inhibition at 5 µM
1,CCCn1c(Oc2cccnc2C)nc2nc(C3CCCC3)[nH]c2c1=O,0%
2,CCCn1c(Oc2ccc(F)c(F)c2)nc2nc(C3CCCC3)[nH]c2c1=O,34%
3,CCCn1c(-c2cccc(OC)c2)nc2nc(C3CCCC3)[nH]c2c1=O,5%

# Test system: not listed separately
# Assay: Thermodynamic solubility of the compound in pH 4 solution
# Format: physicochemical
# Details: read-out: Therm_solubility
row,SMILES,solubility thermodynamic
1,CCCn1c(Oc2cccnc2C)nc2nc(C3CCCC3)[nH]c2c1=O,43 µM
2,CCCn1c(Oc2ccc(F)c(F)c2)nc2nc(C3CCCC3)[nH]c2c1=O,23 µM
3,CCCn1c(-c2cccc(OC)c2)nc2nc(C3CCCC3)[nH]c2c1=O,63 µM

# Target: Adenosine receptor A2a (Homo sapiens, UniProt P29274)
# Sequence (P29274 whole entry): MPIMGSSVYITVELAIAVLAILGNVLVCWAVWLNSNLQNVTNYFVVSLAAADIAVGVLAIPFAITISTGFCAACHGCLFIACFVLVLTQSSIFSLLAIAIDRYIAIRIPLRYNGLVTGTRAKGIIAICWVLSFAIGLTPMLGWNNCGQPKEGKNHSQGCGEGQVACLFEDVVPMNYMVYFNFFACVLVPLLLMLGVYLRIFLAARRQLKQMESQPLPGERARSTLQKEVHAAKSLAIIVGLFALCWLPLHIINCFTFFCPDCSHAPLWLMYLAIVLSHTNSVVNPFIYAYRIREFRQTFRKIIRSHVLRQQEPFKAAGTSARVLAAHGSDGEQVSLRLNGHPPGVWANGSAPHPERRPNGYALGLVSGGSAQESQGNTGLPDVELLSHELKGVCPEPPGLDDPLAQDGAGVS
# Assay: Displacement of [3H]ZM241385 from human adenosine A2A receptor expressed in HEK293 cell membranes after 90 mins
# Details: not given
# Procedure, shortened: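 Membranes from HEK-293 cells stably transfected with human receptor, pre-treated with adenosine deaminase. Radioligands: 1 nM [3H]DPCPX (A1), 1 nM [3H]ZM241385 (A2A), 1.6 nM [3H]MRS-1754 (A2B), 2 nM [3H]HEMADO (A3). Buffers: Tris pH 7.4 (A1, A2A, A3) or pH 6.5 (A2B), with ADA. Incubated 90 min at room temperature, then filtered. Nonspecific binding defined with 100 µM NECA. Ki from 8 concentrations run in triplicate.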
row,SMILES,pKi
1,CCCn1c(Oc2cccnc2C)nc2nc(C3CCCC3)[nH]c2c1=O,5.70
2,CCCn1c(Oc2ccc(F)c(F)c2)nc2nc(C3CCCC3)[nH]c2c1=O,< 5.00
3,CCCn1c(-c2cccc(OC)c2)nc2nc(C3CCCC3)[nH]c2c1=O,≤ 5.00

# Test system: Liver
# Assay: Metabolic stability in human liver microsomes assessed as metabolic rate measured after 30 mins in presence of NADPH
# Format: ADME, microsome
# Details: 0.5 h
row,SMILES,Drug metabolism
1,CCCn1c(Oc2cccnc2C)nc2nc(C3CCCC3)[nH]c2c1=O,0.06 nmol/min/mg
2,CCCn1c(Oc2ccc(F)c(F)c2)nc2nc(C3CCCC3)[nH]c2c1=O,0.05 nmol/min/mg
3,CCCn1c(-c2cccc(OC)c2)nc2nc(C3CCCC3)[nH]c2c1=O,0.03 nmol/min/mg

# Target: CYP2D6 (Homo sapiens, UniProt P10635)
# Sequence (P10635 whole entry): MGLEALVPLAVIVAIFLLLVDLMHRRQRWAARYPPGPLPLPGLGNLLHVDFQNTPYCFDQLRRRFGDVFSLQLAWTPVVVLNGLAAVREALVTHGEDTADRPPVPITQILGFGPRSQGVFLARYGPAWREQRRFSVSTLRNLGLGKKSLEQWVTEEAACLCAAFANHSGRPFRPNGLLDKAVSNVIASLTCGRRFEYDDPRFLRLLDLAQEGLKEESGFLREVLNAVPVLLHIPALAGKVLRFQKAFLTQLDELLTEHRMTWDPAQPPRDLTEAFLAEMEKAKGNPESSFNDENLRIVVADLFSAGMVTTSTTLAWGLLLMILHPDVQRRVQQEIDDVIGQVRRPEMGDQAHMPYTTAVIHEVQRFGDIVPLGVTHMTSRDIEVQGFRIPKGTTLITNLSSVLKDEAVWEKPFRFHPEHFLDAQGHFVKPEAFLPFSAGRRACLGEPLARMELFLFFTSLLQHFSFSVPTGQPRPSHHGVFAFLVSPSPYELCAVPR
# Assay: Inhibition of CYP2D6 (unknown origin) at 5 uM relative to control
# Format: ADME
# Details: not given
row,SMILES,inhibition at 5 µM
1,CCCn1c(Oc2cccnc2C)nc2nc(C3CCCC3)[nH]c2c1=O,0%
2,CCCn1c(Oc2ccc(F)c(F)c2)nc2nc(C3CCCC3)[nH]c2c1=O,10%
3,CCCn1c(-c2cccc(OC)c2)nc2nc(C3CCCC3)[nH]c2c1=O,1%

# Target: T3, Adenosine receptor A2b (Homo sapiens, UniProt P29275)
# T3 sequence (P29275 whole entry): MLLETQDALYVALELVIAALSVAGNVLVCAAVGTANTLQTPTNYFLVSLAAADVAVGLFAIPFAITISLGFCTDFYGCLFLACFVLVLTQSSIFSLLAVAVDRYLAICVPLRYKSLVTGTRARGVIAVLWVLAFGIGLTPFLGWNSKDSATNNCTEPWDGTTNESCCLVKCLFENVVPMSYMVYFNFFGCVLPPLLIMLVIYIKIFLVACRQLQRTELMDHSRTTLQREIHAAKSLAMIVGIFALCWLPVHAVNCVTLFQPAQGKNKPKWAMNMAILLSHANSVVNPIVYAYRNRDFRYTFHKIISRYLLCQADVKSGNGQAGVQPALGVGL
# Assay: Antagonist activity at human adenosine A2B receptor expressed in HEK293 cells assessed as reduction in NECA-induced increase in cAMP level preincubated for 15 mins followed by NECA addition measured after 15 mins by HTRF assay
# Format: functional, cell-based
# Details: not given
# Procedure, shortened: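 Overnight HEK-A1 or HEK-A2B cultures were treated with 1 U/mL ADA for 90 min at 37°C. Compound was added for 15 min, then agonist for 15 min (1 nM CPA for A1; 70 nM NECA for A2B) at room temperature in incomplete DMEM with ADA. Rolipram (20 µM) was included for A1 only. cAMP was read by HTRF.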
row,SMILES,pKi
1,CCCn1c(Oc2cccnc2C)nc2nc(C3CCCC3)[nH]c2c1=O,6.25
2,CCCn1c(Oc2ccc(F)c(F)c2)nc2nc(C3CCCC3)[nH]c2c1=O,< 5.00
3,CCCn1c(-c2cccc(OC)c2)nc2nc(C3CCCC3)[nH]c2c1=O,6.16 to 6.19

# Source: ChEMBL document CHEMBL3992564, “Design and synthesis of novel, potent and selective hypoxanthine analogs as adenosine A1 receptor antagonists and their biological evaluation” (Bioorg Med Chem, 2017)
